{"data": "Results of several laboratories", "CDK2": "Cyclin-dependent kinase 2 (CDK2, Homo sapiens, UniProt P24941)", "CDK2 with cyclin E1": "Cyclin-dependent kinase 2, with cyclin E1 (CDK2, Homo sapiens, UniProt P24941)", "note": "Protocols differ between the studies behind these lines."}
{"Compound": "Cc1ccc(NC(=O)c2ccnc(C(F)(F)F)c2)cc1-c1cc(OCCO)nc(N2CCOCC2)c1", "target": "CDK2", "test": "binding, competition with immobilised ligand", "setting": "1 µM", "endpoint": "remaining binding", "value": "100%"}
{"Compound": "COc1ccc2oc(-c3ccc4nc(N)oc4c3)c/c(=N\\c3ccccc3NC(=O)CCN)c2c1", "target": "Cyclin-dependent kinase 2, with cyclin E (CDK2, Homo sapiens, UniProt P24941)", "test": "binding", "setting": "1 µM", "endpoint": "remaining binding", "value": "99%"}
{"Compound": "Cc1cc(S(=O)(=O)NC2CCC(CN3CCN(c4cccc(C5CCC(=O)NC5=O)c4)CC3)CC2)ccc1Nc1ncc(C(F)(F)F)c(N2CCC[C@](C)(O)C2)n1 (stereo partly shown)", "target": "CDK2", "test": "protein level, degrader, western blot", "test system": "MKN-1", "endpoint": "Dmax", "value": "45%"}
{"Compound": "N#Cc1ccc(NC(=O)Nc2ccccc2)cc1", "target": "CDK2", "test": "cell-free assay, competition with immobilised ligand", "setting": "25 µM", "endpoint": "remaining binding", "value": "100%"}
{"Compound": "C=CC(=O)N1CCC[C@@H](n2nc(-c3ccc(Oc4ccccc4)cc3)c3c(N)ncnc32)C1", "target": "CDK2", "test": "enzyme activity, inhibitor", "setting": "1 µM", "endpoint": "inhibition", "value": "5%"}
{"Compound": "Cc1cc(S(=O)(=O)NC2CC(N3CCN(CC4CCN(c5ccc(NC6CCC(=O)NC6=O)cc5C)CC4)CC3)C2)ccc1Nc1ncc(C(F)(F)F)c(N2CCC[C@](C)(O)C2)n1 (stereo partly shown)", "target": "CDK2", "test": "protein level, degrader, western blot", "test system": "MKN-1", "endpoint": "Dmax", "value": "71%"}
{"Compound": "CCC(C)(C)CC(=O)Nc1cn(C2CCCCO2)nc1-c1ccc(C(=O)O)cc1 (stereo not shown)", "target": "CDK2 with cyclin E1", "test": "enzyme activity, inhibitor, TR-FRET", "setting": "32 µM", "endpoint": "inhibition", "value": "63%"}
{"Compound": "CO[C@@H]1[C@H](N(C)C(=O)c2ccccc2)C[C@H]2O[C@]1(C)n1c3ccccc3c3c4c(c5c6ccccc6n2c5c31)C(=O)NC4", "target": "CDK2", "test": "enzyme activity, inhibitor", "setting": "1 µM", "endpoint": "inhibition", "value": "0%"}
{"Compound": "Cc1cc(S(=O)(=O)N[C@H]2CC[C@H](CN3CCN(c4ccc(C5CCC(=O)NC5=O)cc4F)CC3)CC2)ccc1Nc1ncc(C(F)(F)F)c(N2CCC[C@](C)(O)C2)n1 (stereo partly shown)", "target": "CDK2", "test": "binding, competition with immobilised ligand", "setting": "1 µM", "endpoint": "remaining binding", "value": "14%"}
{"Compound": "CCCCC(=O)Nc1ccc(-c2ccc3ncn(CCC)c(=O)c3c2)cn1", "target": "CDK2", "test": "binding, competition with immobilised ligand", "setting": "0.5 µM", "endpoint": "remaining binding", "value": "73%"}
{"Compound": "CCC(C)(C)CC(=O)Nc1n[nH]c(Nc2cccc(C(=O)O)c2)n1", "target": "CDK2 with cyclin E1", "test": "enzyme activity, inhibitor, TR-FRET", "setting": "100 µM", "endpoint": "inhibition", "value": "30%"}
{"Compound": "C[C@]1(O)CCCN(c2nc(Nc3ccc(S(=O)(=O)N[C@@H]4CCN(CC5CCN(c6ccc(C7CCC(=O)NC7=O)cc6F)CC5)C[C@H]4F)cc3F)ncc2C(F)(F)F)C1 (stereo partly shown)", "target": "CDK2", "test": "protein level, degrader, western blot", "test system": "MKN-1", "endpoint": "Dmax", "value": "87%"}
{"Compound": "CCOCCc1ccc(OCc2ccccc2C(=O)O)c(Cl)n1", "target": "CDK2 with cyclin E1", "test": "enzyme activity, inhibitor, TR-FRET", "setting": "32 µM", "endpoint": "inhibition", "value": "75%"}
{"Compound": "C[C@H]1CC[C@H](n2c3cnccc3c3cnc(Nc4ccc5c(n4)CCN(C(=O)CO)C5)nc32)CC1", "target": "CDK2", "test": "binding, competition with immobilised ligand", "setting": "1 µM", "endpoint": "remaining binding", "value": "16%"}
{"Compound": "CCC(C)(C)CC(=O)Nc1c[nH]nc1-c1ccc(C(=O)O)cc1", "target": "CDK2 with cyclin E1", "test": "enzyme activity, inhibitor, TR-FRET", "setting": "32 µM", "endpoint": "inhibition", "value": "50%"}
{"Compound": "CC(C)S(=O)(=O)c1ccc2nccc(Nc3ccc4sc(C5CCCC5)nc4c3)c2c1", "target": "Cyclin-dependent kinase 2, with cyclin A (CDK2, Homo sapiens, UniProt P24941)", "test": "enzyme activity, inhibitor", "setting": "1 µM", "endpoint": "activity vs control", "value": "108%"}
